Activity calls are given as the source filed them. The calls are words filed in the database; no cut-off is given here.
Columns and labels:
Fusarium graminearum [1] = assay: Induction of growth of Fusarium graminearum after 4 to 12 days; assay type: organism-based; settings: in vivo
Outline: (§1)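 Mycelial fragments (6 mm diameter, from 10-day cultures) were seeded on PDA in Petri dishes. Essential oil was added at 450 and 900 µL/mL, and plates were sealed and incubated in the dark at 22 °C. Controls received distilled water instead of oil. Mean diametric colony growth was read at 4, 8 and 12 days. Inhibition % = 100(C − T)/C, where C is the control diameter and T the oil-treated diameter.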

Candida albicans = assay: Antimicrobial activity against Candida albicans ATCC 14053 assessed as growth inhibition after 24 hr by broth microdilution method; assay type: functional
Outline: (§2)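 Broth microdilution. Oils prepared as […] in DMSO and diluted in the plates to 3.5–900 µL/mL. Inoculum 5×10^5 cfu/mL, checked by plating on PDA. Incubated aerobically for 24 h at 37 °C (C. albicans at 30 °C). MIC taken as the first well, in ascending order, with no pellet or turbidity. MBC (99.9% kill) from 25 µL subcultured on PDA overnight at 37 °C. Three repeats.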

Pseudomonas aeruginosa = assay: Antimicrobial activity against Pseudomonas aeruginosa ATCC 9027 assessed as growth inhibition after 24 hr by broth microdilution method; assay type: functional; outline: as §2
Escherichia coli = assay: Antimicrobial activity against Escherichia coli ATCC 8739 assessed as growth inhibition after 24 hr by broth microdilution method; assay type: functional; outline: as §2
[2] = test system: Staphylococcus epidermidis; assay: Antimicrobial activity against Staphylococcus epidermidis ATCC 12228 assessed as growth inhibition after 24 hr by broth microdilution method; assay type: functional; outline: as §2
Staphylococcus aureus = assay: Antimicrobial activity against Staphylococcus aureus ATCC 6538 assessed as growth inhibition after 24 hr by broth microdilution method; assay type: functional; outline: as §2
Rhizoctonia solani = assay: Antifungal activity against Rhizoctonia solani assessed as mycelial growth inhibition after 4 to 12 days; assay type: functional, organism-based
Outline: (§3)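 Mycelial plugs (6 mm, 10-day-old cultures) inoculated on PDA in Petri dishes; essential oil added at 450 and 900 µL/mL; dishes sealed with Parafilm and held in the dark at 22 °C. Control: PDA plus distilled water. Mean colony diameter measured at 4, 8 and 12 days; inhibition I = 100(C − T)/C. Plates without growth were transferred to plain PDA for 48 h to tell fungistatic from fungicidal.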

Fusarium culmorum = assay: Antifungal activity against Fusarium culmorum assessed as mycelial growth inhibition after 4 to 12 days; assay type: functional, organism-based; outline: as §3
Fusarium graminearum [3] = assay: Antifungal activity against Fusarium graminearum assessed as mycelial growth inhibition after 4 to 12 days; assay type: functional, organism-based; outline: as §1
[4] = test system: Fusarium oxysporum f. sp. lycopersici; assay: Antifungal activity against Fusarium oxysporum f. sp. lycopersici assessed as mycelial growth inhibition after 4 to 12 days; assay type: functional, organism-based; outline: as §3
Botrytis cinerea = assay: Antifungal activity against Botryotinia fuckeliana assessed as mycelial growth inhibition after 4 to 12 days; assay type: functional, organism-based; outline: as §3

| Compound | Activity (Fusarium graminearum [1]) | MIC (Candida albicans) [uL/ml] | MIC (Pseudomonas aeruginosa) [uL/ml] | MIC (Escherichia coli) [uL/ml] | MIC [2] [uL/ml] | MIC (Staphylococcus aureus) [uL/ml] | growth inhibition (GI) (Rhizoctonia solani) | growth inhibition (GI) (Fusarium culmorum) | growth inhibition (GI) (Fusarium graminearum [3]) | growth inhibition (GI) [4] | growth inhibition (GI) (Botrytis cinerea) |
| --- | --- | --- | --- | --- | --- | --- | --- | --- | --- | --- | --- |
| C=C1[C@@H]2CC[C@@H](C2)C1(C)C [(-)-CAMPHENE] | Toxic | >900 | >900 | >900 | >900 | >900 | inactive | inactive | inactive | inactive | inactive |
| CC1=CCC2CC1C2(C)C (stereo not drawn) [ALPHA-PINENE] | Toxic | >900 | >900 | >900 | >900 | >900 | inactive | inactive | inactive | inactive | inactive |
| CC1(C)C2CCC1(C)C(O)C2 (stereo not given) [BORNEOL] | Toxic | >900 | >900 | >900 | >900 | >900 | inactive | inactive | inactive | inactive | inactive |
| CC12CCC(CC1=O)C2(C)C (stereo not given) [CAMPHOR] | Toxic | >900 | >900 | >900 | >900 | >900 | inactive | inactive | inactive | inactive | inactive |
| CC1=CC(=O)[C@@H]2C[C@H]1C2(C)C [VERBENONE] | Toxic | >900 | >900 | >900 | >900 | >900 | inactive | inactive | inactive | inactive | inactive |

From ChEMBL document CHEMBL3045403, “chemical composition, plant genetic differences, antimicrobial and antifungal activity investigation of the essential oil of Rosmarinus officinalis L” (J Agric Food Chem, 2004)
